Drawing on ChEMBL document CHEMBL1140233, “Synthesis and preliminary biological evaluation of novel pyrazolo[1,5-a]pyrazin-4(5H)-one derivatives as potential agents against A549 lung cancer cells” (Bioorg Med Chem, 2008), this text covers IC50, Activity and viability for 18 molecules.

Assay [1] relates to A549. The experiment in a line: Growth inhibition of human A549 cells after 48 hrs by MTT assay. Format: functional, cell-based. Particulars: A549, 48 h. In a few lines:
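A549 cells kept in RPMI 1640 with 10% (v/v) bovine calf serum and 80 U/ml gentamicin at 37 °C, 5% CO2, and seeded in 96-well plates at 6250/cm². They were exposed to compound at 8, 16, 32 and 64 µM for 12, 24 or 48 h. Viability was read by MTT absorbance at 570 nm and expressed as percent of untreated control (n = 3).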

For assay [2], the system named is A549. Description: Induction of necrosis in human A549 cells at 64 uM after 48 hrs by LDH assay. Type of assay: functional, cell-based. The gist of the method:
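A549 cells cultured in RPMI 1640 with 10% bovine calf serum were exposed to compound at 64 µM for 48 h. LDH released into the culture medium was measured by absorbance at 340 nm on a UV–vis spectrometer and compared with untreated control cells.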

In assay [3] the test system is A549. The experiment in a line: Viability of human A549 cells at 32 uM after 48 hrs by MTT assay relative to control. Particulars: A549, 48 h. Background: Tetrazolium assays rely on reduction of a dye to a coloured formazan, in cell work by metabolically active cells.
Assay [4] has as its system A549. The experiment in a line: Viability of human A549 cells at 64 uM after 48 hrs by MTT assay relative to control. Particulars: A549, 48 h.
The subject of assay [5] is A549. The experiment in a line: Viability of human A549 cells at 32 uM after 12 hrs by MTT assay relative to control. Particulars: A549, 12 h.
The test system of assay [6] is A549. Description: Viability of human A549 cells at 32 uM after 24 hrs by MTT assay relative to control. Particulars: A549, 24 h.
For assay [7], the system named is A549. The experiment in a line: Induction of apoptosis in human A549 cells assessed as DNA fragmentation at 32 uM after 24 hrs by acridine orange staining. Format: functional, cell-based. In a few lines: (§1)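 A549 cells in RPMI 1640 with 10% bovine calf serum were treated with compound at 16 or 32 µM for 24 or 48 h. They were then stained with acridine orange for 1 min at room temperature and imaged by fluorescence microscopy. Nuclear DNA fragmentation, chromatin condensation and the volume of the acidic compartment were scored by eye (n = 4).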

Assay [8] deals with A549. Description: Induction of apoptosis in human A549 cells assessed as DNA fragmentation at 16 uM after 48 hrs by acridine orange staining. Type of assay: functional, cell-based. In a few lines:
as §1

Assay [9] concerns A549. The experiment in a line: Induction of apoptosis in human A549 cells assessed as DNA fragmentation at 32 uM after 48 hrs by acridine orange staining. Type of assay: functional, cell-based. The gist of the method:
as §1

For assay [10], the system named is A549. Description: Induction of autophagy in human A549 cells assessed as volume of cellular acidic compartment at 32 uM by acridine orange staining. Format: functional, cell-based. The gist of the method: as §1
Assay [11] deals with A549. Description: Induction of apoptosis in human A549 cells assessed as DNA fragmentation at 16 uM after 24 hrs by acridine orange staining. Format: functional, cell-based. In a few lines: as §1

Activity calls are given as the source filed them. The rule behind the calls is not given here.

In turn, `O=C1c2cc(-c3ccccc3)nn2CCN1Cc1ccc(Cl)nc1` registered an IC50 in the assay on A549 [1] of over 64 µM.
In the case of `CCCCN1CCn2nc(-c3ccc(Cl)cc3)cc2C1=O`, the midpoint of inhibition with A549 [1], the IC50, lay at 29.8 µM. Further, the outcome in the assay on A549 [2] was inactive.
Molecule `CC(C)(C)c1ccc(CN2CCn3nc(-c4ccccc4)cc3C2=O)cc1` showed an IC50 in the assay with A549 [1] of over 64 µM.
Same read-out and setting: the figure for `COc1ccc(-c2cc3n(n2)CCN(Cc2ccccc2)C3=O)cc1` is over 64 µM.
In the case of `CC(C)N1CCn2nc(-c3ccc(Cl)cc3)cc2C1=O`, the results for the viability at 32 µM with A549 [3], with A549 [5] and in the assay with A549 [6] were 50%, 81.4% and 75.7%, respectively. For the same molecule, in the assay on A549 [4], the viability at 64 µM turned out to be 34.6%. The IC50 in the assay with A549 [1] turned out to be 31 µM. In the assay on A549 [2], the result was inactive.
Molecule `CC(C)(C)c1ccc(CN2CCn3nc(-c4ccc(Cl)cc4)cc3C2=O)cc1` displayed an IC50 with A549 [1] of over 64 µM.
The same measure, in the same setting: the figure for `COc1ccc(-c2cc3n(n2)CCN(Cc2ccc(Cl)nc2)C3=O)cc1` is over 64 µM.
The same measure, in the same setting: the figure for `COc1ccc(-c2cc3n(n2)CCN(C(C)C)C3=O)cc1` is over 64 µM.
In the assay with A549 [1], `COc1ccc(-c2cc3n(n2)CCN(Cc2ccc(C(C)(C)C)cc2)C3=O)cc1` had an IC50 of 50.2 µM. Besides, the result in the assay on A549 [2] was inactive.
In the assay with A549 [1], `CC(C)N1CCn2nc(-c3ccccc3)cc2C1=O` showed an IC50 of over 64 µM.
`COc1ccc(CCN2CCn3nc(-c4ccccc4)cc3C2=O)cc1OC` registered an IC50 with A549 [1] of 31.5 µM. In addition, in the assay on A549 [2], the result was inactive.
Molecule `COc1ccc(-c2cc3n(n2)CCN(CCc2ccc(OC)c(OC)c2)C3=O)cc1` registered an IC50 with A549 [1] of over 64 µM.
The same measure, in the same setting: the result for `CCCCN1CCn2nc(-c3ccccc3)cc2C1=O` reads over 64 µM; that for `COc1ccc(CCN2CCn3nc(-c4ccc(Cl)cc4)cc3C2=O)cc1OC`, over 64 µM.
Take `O=C1c2cc(-c3ccc(Cl)cc3)nn2CCN1Cc1ccc(Cl)nc1`: inhibition with A549 [1] was half-maximal at 39.5 µM (IC50). The outcome in the assay with A549 [2] was inactive.
Regarding `O=C1c2cc(-c3ccc(Cl)cc3)nn2CCN1Cc1ccccc1`, the viability at 32 µM turned out to be 39.2% in the assay on A549 [3], 78.7% with A549 [5] and 73.6% in the assay on A549 [6]. For the same molecule, the result in the assay with A549 [7], in the assay on A549 [8], with A549 [9], with A549 [11] and in the assay with A549 [2] was inactive. In the assay on A549 [4], this molecule gave a viability at 64 µM of 26.5%. Further, the result in the assay with A549 [10] was Active. In addition, in the assay on A549 [1], it took 22.3 µM to reach half-maximal inhibition (IC50).
Take `CCCCN1CCn2nc(-c3ccc(OC)cc3)cc2C1=O`: in the assay on A549 [1], the IC50 was 62.5 µM.
On the same count and under the same terms, the result for `O=C1c2cc(-c3ccccc3)nn2CCN1Cc1ccccc1` reads over 64 µM.

In general, IC50 refers to the concentration that gives 50% inhibition. Low values mean inhibition by little substance, high ones a need for much substance. Usually viability stands for a per cent measure of how many cells are alive, often set against a control.
